Results: ChEMBL document CHEMBL1629670, “In vitro activities of retigeric acid B alone and in combination with azole antifungal agents against Candida albicans” (2009)
Converted amounts (≈) assume the structure as drawn.

Assays:
Type in all cases: functional
Candida albicans [1] = test: Antifungal activity against Candida albicans CA132 after 48 hrs by broth microdilution method; conditions: CA132, 48 h
In short: (§1)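 CLSI M27-A2 broth microdilution of clinical isolates in RPMI 1640 buffered to pH 7.0 with 0.165 M MOPS. Final inoculum 0.5 x 10^3 to 2.5 x 10^3 cells/ml, incubated 35°C for 48 h. Growth read as OD490 with background subtracted. MIC taken as the lowest drug concentration giving 80% growth reduction versus drug-free control. Run in triplicate.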

Candida albicans [2] = test: Antifungal activity against Candida albicans CA127 after 48 hrs by broth microdilution method; conditions: CA127, 48 h; in short: as §1
Candida albicans [3] = test: Antifungal activity against Candida albicans CA1 after 48 hrs by broth microdilution method; conditions: CA1, 48 h; in short: as §1
Candida albicans [4] = test: Antifungal activity against Candida albicans CA135 after 48 hrs by broth microdilution method; conditions: CA135, 48 h; in short: as §1
Candida albicans [5] = test: Antifungal activity against Candida albicans CA3 after 48 hrs by broth microdilution method; conditions: CA3, 48 h; in short: as §1
Candida albicans [6] = test: Antifungal activity against Candida albicans CA10 after 48 hrs by broth microdilution method; conditions: CA10, 48 h; in short: as §1
Candida albicans [7] = test: Antifungal activity against Candida albicans ATCC 10231 by broth microdilution method
In short: as §1, with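 “microdilution” for “microdilution of clinical isolates”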

Candida albicans [8] = test: Antifungal activity against Candida albicans CA137 after 48 hrs by broth microdilution method; conditions: CA137, 48 h; in short: as §1
Candida albicans [9] = test: Antifungal activity against Candida albicans CA4 after 48 hrs by broth microdilution method; conditions: CA4, 48 h; in short: as §1
Candida albicans [10] = test: Antifungal activity against Candida albicans CA138 after 48 hrs by broth microdilution method; conditions: CA138, 48 h; in short: as §1
Candida albicans [11] = test: Antifungal activity against Candida albicans CA2 after 48 hrs by broth microdilution method; conditions: CA2, 48 h; in short: as §1

SMILES | MIC (Candida albicans [1]) [µg/mL] | MIC (Candida albicans [2]) [µg/mL] | MIC (Candida albicans [3]) [µg/mL] | MIC (Candida albicans [4]) [µg/mL] | MIC (Candida albicans [5]) [µg/mL] | MIC (Candida albicans [6]) [µg/mL] | MIC (Candida albicans [7]) [µg/mL] | MIC (Candida albicans [8]) [µg/mL] | MIC (Candida albicans [9]) [µg/mL] | MIC (Candida albicans [10]) [µg/mL] | MIC (Candida albicans [11]) [µg/mL]
OC(Cn1cncn1)(Cn1cncn1)c1ccc(F)cc1F [FLUCONAZOLE] | 0.5 (≈ 1.63 µM) | 1 (≈ 3.27 µM) | 0.25 (≈ 0.816 µM) | 128 (≈ 418 µM) | 0.25 (≈ 0.816 µM) | 256 (≈ 836 µM) | 0.5 (≈ 1.63 µM) | 64 (≈ 209 µM) | 1 (≈ 3.27 µM) | 128 (≈ 418 µM) | 0.5 (≈ 1.63 µM)
CCC(C)n1ncn(-c2ccc(N3CCN(c4ccc(OCC5COC(Cn6cncn6)(c6ccc(Cl)cc6Cl)O5)cc4)CC3)cc2)c1=O (stereo unspecified) [ITRACONAZOLE] | 0.031 (≈ 0.0439 µM) | 0.016 (≈ 0.0227 µM) | 0.125 (≈ 0.177 µM) | 32 (≈ 45.3 µM) | 0.031 (≈ 0.0439 µM) | 128 (≈ 181 µM) |  | 16 (≈ 22.7 µM) | 0.031 (≈ 0.0439 µM) | 64 (≈ 90.7 µM) | 0.125 (≈ 0.177 µM)
